ChEMBL document CHEMBL1158369, “Hansch analysis of substituted benzoic acid benzylidene/furan-2-yl-methylene hydrazides as antimicrobial agents” (Eur J Med Chem, 2009)

Tests used:
[1] = system: Bacillus subtilis; assay: Antibacterial activity against Bacillus subtilis after 24 hrs by tube dilution method; format: functional
Method in brief: (§1)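 Twofold serial dilutions of test and standard compounds in double strength nutrient broth (I.P.); tubes incubated at 37 °C for 24 h. Growth judged visually; MIC taken as lowest concentration with no visible turbidity.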

[2] = system: Staphylococcus aureus; assay: Antibacterial activity against Staphylococcus aureus after 24 hrs by tube dilution method; format: functional; method in brief: as §1
[3] = Lipophilicity, log P of the compound; format: physicochemical; settings: octanol/water
[4] = system: Candida albicans; assay: Antifungal activity against Candida albicans after 48 hrs by tube dilution method; format: functional
Method in brief: (§2)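 Twofold serial dilutions of test and standard compounds in Sabouraud dextrose broth (I.P.); C. albicans incubated 37 °C for 48 h, A. niger 25 °C for 7 d. Growth read visually; MIC is lowest concentration without visible growth.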

[5] = system: Escherichia coli; assay: Antibacterial activity against Escherichia coli after 24 hrs by tube dilution method; format: functional; method in brief: as §1
[6] = system: Aspergillus niger; assay: Antifungal activity against Aspergillus niger after 7 days by tube dilution method; format: functional; method in brief: as §2

**Q.** Which “-logMIC” value [1] does the source give for COc1ccc(C(=O)N/N=C/c2cccc([N+](=O)[O-])c2)cc1OC here?
**A.** 2.33

**Q.** What about the “-logMIC” value [2] of the same compound?
**A.** 2.05

**Q.** And the logP [3]?
**A.** 2.87

**Q.** What about the “-logMIC” value [4] of the same compound?
**A.** 1.66

**Q.** What about the “-logMIC” value [5] of the same compound?
**A.** 2.63

**Q.** And the “-logMIC” value [6]?
**A.** 1.72

**Q.** With COc1ccc(/C=N/NC(=O)c2ccc(OC)c(OC)c2)cc1 as the compound, how does the “-logMIC” value [1] read?
**A.** 2.58

**Q.** What about the “-logMIC” value [2] of the same compound?
**A.** 2.17

**Q.** And the logP [3]?
**A.** 3.39

**Q.** And the “-logMIC” value [4]?
**A.** 1.68

**Q.** And the “-logMIC” value [5]?
**A.** 2.58

**Q.** And the “-logMIC” value [6]?
**A.** 1.68

**Q.** What does the source list for COc1ccc(/C=N/NC(=O)c2ccc(N)cc2)cc1?
**A.** -logMIC [1]: 2.24; -logMIC [2]: 1.63; logP [3]: 2.39; -logMIC [4]: 1.63; -logMIC [5]: 2.54; -logMIC [6]: 1.8

**Q.** Which “-logMIC” value [1] does the source give for COc1ccc(/C=N/NC(=O)c2ccc([N+](=O)[O-])cc2)cc1 here?
**A.** 2.25

**Q.** And the “-logMIC” value [2]?
**A.** 1.68

**Q.** What about the logP [3] of the same compound?
**A.** 3.13

**Q.** And the “-logMIC” value [4]?
**A.** 1.62

**Q.** What about the “-logMIC” value [5] of the same compound?
**A.** 2.56

**Q.** And the “-logMIC” value [6]?
**A.** 1.98

**Q.** Which logP [3] does the source give for Cc1ccc(C(=O)N/N=C/c2ccco2)cc1 here?
**A.** 2.84

**Q.** With COc1ccc(/C=N/NC(=O)c2cc([N+](=O)[O-])cc([N+](=O)[O-])c2)cc1OC as the compound, how does the “-logMIC” value [1] read?
**A.** 2.51

**Q.** And the “-logMIC” value [2]?
**A.** 2.38

**Q.** And the logP [3]?
**A.** 2.83

**Q.** What about the “-logMIC” value [4] of the same compound?
**A.** 1.78

**Q.** What about the “-logMIC” value [5] of the same compound?
**A.** 2.68

**Q.** What about the “-logMIC” value [6] of the same compound?
**A.** 2.08

**Q.** Which results are given for COc1ccc(/C=N/NC(=O)c2ccc(Cl)cc2)cc1OC?
**A.** -logMIC [1]: 2.61; -logMIC [2]: 2.61; logP [3]: 3.44; -logMIC [4]: 1.71; -logMIC [5]: 2.61; -logMIC [6]: 2.01

**Q.** For Cc1ccc(C(=O)N/N=C/c2cccc([N+](=O)[O-])c2)cc1, which “-logMIC” value [1] is on record?
**A.** 2.4

**Q.** And the “-logMIC” value [2]?
**A.** 2.14

**Q.** And the logP [3]?
**A.** 3.85

**Q.** And the “-logMIC” value [4]?
**A.** 1.59

**Q.** What about the “-logMIC” value [5] of the same compound?
**A.** 2.47

**Q.** And the “-logMIC” value [6]?
**A.** 1.85

**Q.** Which “-logMIC” value [1] does the source give for O=C(N/N=C/c1cccc([N+](=O)[O-])c1)c1ccc([N+](=O)[O-])cc1 here?
**A.** 2.09

**Q.** And the “-logMIC” value [2]?
**A.** 1.99

**Q.** And the logP [3]?
**A.** 3.33

**Q.** And the “-logMIC” value [4]?
**A.** 1.7

**Q.** What about the “-logMIC” value [5] of the same compound?
**A.** 2.61

**Q.** And the “-logMIC” value [6]?
**A.** 1.7

**Q.** Which “-logMIC” value [1] does the source give for COc1ccc(/C=N/NC(=O)c2ccc(C)cc2)cc1 here?
**A.** 2.32

**Q.** What about the “-logMIC” value [2] of the same compound?
**A.** 2.24

**Q.** What about the logP [3] of the same compound?
**A.** 3.64

**Q.** And the “-logMIC” value [4]?
**A.** 1.63

**Q.** What about the “-logMIC” value [5] of the same compound?
**A.** 2.54

**Q.** What about the “-logMIC” value [6] of the same compound?
**A.** 1.88

**Q.** Which results are given for COc1ccc(/C=N/NC(=O)c2ccc(N)cc2)cc1OC?
**A.** -logMIC [1]: 2.29; -logMIC [2]: 1.94; logP [3]: 2.14; -logMIC [4]: 1.68; -logMIC [5]: 2.49; -logMIC [6]: 1.9

**Q.** Which results are given for O=C(N/N=C/c1cccc([N+](=O)[O-])c1)c1cc([N+](=O)[O-])ccc1Cl?
**A.** -logMIC [1]: 2.65; -logMIC [2]: 2.65; logP [3]: 3.85; -logMIC [4]: 1.75; -logMIC [5]: 2.65; -logMIC [6]: 1.59

**Q.** With O=C(N/N=C/c1cccc([N+](=O)[O-])c1)c1cccc([N+](=O)[O-])c1 as the compound, how does the “-logMIC” value [1] read?
**A.** 2.3

**Q.** And the “-logMIC” value [2]?
**A.** 1.99

**Q.** And the logP [3]?
**A.** 3.33

**Q.** What about the “-logMIC” value [4] of the same compound?
**A.** 1.7

**Q.** What about the “-logMIC” value [5] of the same compound?
**A.** 2.61

**Q.** And the “-logMIC” value [6]?
**A.** 1.7

**Q.** With COc1ccc(/C=N/NC(=O)c2ccc(OC)c(OC)c2)cc1OC as the compound, how does the “-logMIC” value [1] read?
**A.** 2.34

**Q.** What about the “-logMIC” value [2] of the same compound?
**A.** 2.07

**Q.** And the logP [3]?
**A.** 2.42

**Q.** And the “-logMIC” value [4]?
**A.** 1.74

**Q.** And the “-logMIC” value [5]?
**A.** 2.64

**Q.** And the “-logMIC” value [6]?
**A.** 2.04

**Q.** Which “-logMIC” value [1] does the source give for Nc1ccc(C(=O)N/N=C/c2cccc([N+](=O)[O-])c2)cc1 here?
**A.** 2.29

**Q.** What about the “-logMIC” value [2] of the same compound?
**A.** 1.98

**Q.** What about the logP [3] of the same compound?
**A.** 2.6

**Q.** What about the “-logMIC” value [4] of the same compound?
**A.** 1.66

**Q.** And the “-logMIC” value [5]?
**A.** 2.56

**Q.** And the “-logMIC” value [6]?
**A.** 1.8

**Q.** With COc1ccc(/C=N/NC(=O)c2ccccc2Br)cc1OC as the compound, how does the “-logMIC” value [1] read?
**A.** 2.35

**Q.** And the “-logMIC” value [2]?
**A.** 2.52

**Q.** What about the logP [3] of the same compound?
**A.** 3.71

**Q.** What about the “-logMIC” value [4] of the same compound?
**A.** 1.76

**Q.** What about the “-logMIC” value [5] of the same compound?
**A.** 2.63

**Q.** And the “-logMIC” value [6]?
**A.** 2.06

**Q.** With COc1ccc(/C=N/NC(=O)c2cc([N+](=O)[O-])ccc2Cl)cc1OC as the compound, how does the “-logMIC” value [1] read?
**A.** 2.62

**Q.** And the “-logMIC” value [2]?
**A.** 2.67

**Q.** What about the logP [3] of the same compound?
**A.** 3.39

**Q.** And the “-logMIC” value [4]?
**A.** 1.76

**Q.** What about the “-logMIC” value [5] of the same compound?
**A.** 2.67

**Q.** What about the “-logMIC” value [6] of the same compound?
**A.** 1.95

**Q.** Which “-logMIC” value [1] does the source give for O=C(N/N=C/c1cccc([N+](=O)[O-])c1)c1ccccc1Br here?
**A.** 2.65

**Q.** What about the “-logMIC” value [2] of the same compound?
**A.** 2.35

**Q.** And the logP [3]?
**A.** 4.17

**Q.** And the “-logMIC” value [4]?
**A.** 1.75

**Q.** And the “-logMIC” value [5]?
**A.** 2.49

**Q.** What about the “-logMIC” value [6] of the same compound?
**A.** 1.75

**Q.** Which “-logMIC” value [1] does the source give for COc1ccc(/C=N/NC(=O)c2cc([N+](=O)[O-])cc([N+](=O)[O-])c2)cc1 here?
**A.** 2.42

**Q.** What about the “-logMIC” value [2] of the same compound?
**A.** 2.2

**Q.** And the logP [3]?
**A.** 3.08

**Q.** And the “-logMIC” value [4]?
**A.** 1.74

**Q.** What about the “-logMIC” value [5] of the same compound?
**A.** 2.64

**Q.** And the “-logMIC” value [6]?
**A.** 1.8

**Q.** For COc1ccc(C(=O)N/N=C/c2ccco2)cc1OC, which “-logMIC” value [1] is on record?
**A.** 1.98

**Q.** And the “-logMIC” value [2]?
**A.** 1.61

**Q.** And the logP [3]?
**A.** 1.87

**Q.** And the “-logMIC” value [4]?
**A.** 1.64

**Q.** What about the “-logMIC” value [5] of the same compound?
**A.** 2.3

**Q.** What about the “-logMIC” value [6] of the same compound?
**A.** 1.87

**Q.** Which “-logMIC” value [1] does the source give for COc1ccc(/C=N/NC(=O)c2ccc(C)cc2)cc1OC here?
**A.** 2.58

**Q.** What about the “-logMIC” value [2] of the same compound?
**A.** 2.17

**Q.** And the logP [3]?
**A.** 3.39

**Q.** And the “-logMIC” value [4]?
**A.** 1.68

**Q.** What about the “-logMIC” value [5] of the same compound?
**A.** 2.58

**Q.** And the “-logMIC” value [6]?
**A.** 1.75

**Q.** Which results are given for O=C(N/N=C/c1cccc([N+](=O)[O-])c1)c1ccc(Cl)cc1?
**A.** -logMIC [1]: 2.59; -logMIC [2]: 2.59; logP [3]: 3.9; -logMIC [4]: 1.69; -logMIC [5]: 2.59; -logMIC [6]: 1.69

**Q.** With O=C(N/N=C/c1ccco1)c1cc([N+](=O)[O-])cc([N+](=O)[O-])c1 as the compound, how does the “-logMIC” value [1] read?
**A.** 2.29

**Q.** What about the “-logMIC” value [2] of the same compound?
**A.** 1.99

**Q.** What about the logP [3] of the same compound?
**A.** 2.28

**Q.** And the “-logMIC” value [4]?
**A.** 1.69

**Q.** What about the “-logMIC” value [5] of the same compound?
**A.** 2.47

**Q.** And the “-logMIC” value [6]?
**A.** 1.69

**Q.** What does the source list for COc1ccc(/C=N/NC(=O)c2cccc([N+](=O)[O-])c2)cc1OC?
**A.** -logMIC [1]: 2.28; -logMIC [2]: 2.05; logP [3]: 2.87; -logMIC [4]: 1.64; -logMIC [5]: 2.63; -logMIC [6]: 1.75

**Q.** Which “-logMIC” value [1] does the source give for COc1ccc(/C=N/NC(=O)c2ccc([N+](=O)[O-])cc2)cc1OC here?
**A.** 2.34

**Q.** What about the “-logMIC” value [2] of the same compound?
**A.** 1.99

**Q.** What about the logP [3] of the same compound?
**A.** 2.87

**Q.** What about the “-logMIC” value [4] of the same compound?
**A.** 1.72

**Q.** What about the “-logMIC” value [5] of the same compound?
**A.** 2.63

**Q.** What about the “-logMIC” value [6] of the same compound?
**A.** 1.75

**Q.** For OC(Cn1cncn1)(Cn1cncn1)c1ccc(F)cc1F [FLUCONAZOLE], which “-logMIC” value [4] is on record?
**A.** 2.64

**Q.** And the “-logMIC” value [6]?
**A.** 2.64

**Q.** Which results are given for CCn1cc(C(=O)O)c(=O)c2cc(F)c(N3CCNCC3)cc21 [NORFLOXACIN]?
**A.** -logMIC [1]: 2.61; -logMIC [2]: 2.61; -logMIC [5]: 2.61
